Shown are actives, neighbours in structure and some others; about 3.7% of the full set was active somewhere.
HCV NS3 hel inh – inhibitors of HCV NS3 helicase, primary screen, biochemical, Cy5 molecular beacon fluorescence. NS3 helicase DNA unwinding. Hepatitis C virus NS3 helicase. 0.56% of 290,000 active. AID 1800, 2009. inhibition, % at 10.9 µM;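 active means inhibition above the mean of all tested compounds plus 3 SD, set per campaign, cut at about 35% in these data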;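 further: 0% = DMSO wells and 100% = thioflavine S control wells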
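Compound dosing – single dose, 10.9 µM nominal final, DMSO 0.8% final · System – NS3 helicase fragment of HCV · Buffer or medium – MOPS pH 6.5, MgCl2, DTT, Tween20, BSA · Signal – Cy5 beacon fluorescence read at start and 1 h · Also added – annealed dual-labelled DNA beacon duplex, ATP-started · Schedule – 1 h at 25 °C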
core dimer inh – inhibitors of HCV core protein dimerization, primary screen, biochemical, TR-FRET, high-throughput | TR-FRET GST/Flag-core106 dimerization, 1536-well | inhibition, % at 5 µM | 0.33% of 300,000 active;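 active means inhibition above the mean of all tested compounds plus 3 SD, set per screening campaign, cut at about 45% in these data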
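assay system = GST-tagged and Flag-tagged HCV core protein residues 1-106 | controls = unlabelled core106 and no-GST-core106 wells | incubation = compound-protein-antibody incubation 4 h at 22.5 °C | probe or stimulus = Eu donor and XL665 acceptor anti-tag antibodies | read-out = % inhibition based on acceptor/donor emission ratio | signal = TR-FRET 671 and 617 nm emission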
rCAG binder – binders of r(CAG) RNA repeats, primary screen, biochemical, fluorescence; r(CAG) RNA repeat, TO-PRO-1 dye displacement fluorescence; inhibition, % at 3 µM; 1.3% of 370,000 active; AID 651821, 2012;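 active means inhibition above the plate cutoff, the mean of all test compounds on that plate plus 3 SD, cut at about 35% in these data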;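 further: 0% = DMSO alone and 100% = 100 µM mitoxantrone as full dye displacement; higher means more dye released from RNA so lower well fluorescence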
TAAR1 agonist – human TAAR1 agonists, primary screen, Fluo-8 calcium fluorescence, CHO RD-HGA16 cells; AID 624467, 2012; vehicle wells 0%, saturating PEA agonist 100%; 0.99% of 360,000 active; Trace amine-associated receptor 1 (Homo sapiens), Q96RJ0; activation, % at 3 µM;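 active means activation above the mean activation of all test compounds in the run plus 3 SD, cut at about 38% in these data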
Target sequence (Q96RJ0 whole entry, looked up): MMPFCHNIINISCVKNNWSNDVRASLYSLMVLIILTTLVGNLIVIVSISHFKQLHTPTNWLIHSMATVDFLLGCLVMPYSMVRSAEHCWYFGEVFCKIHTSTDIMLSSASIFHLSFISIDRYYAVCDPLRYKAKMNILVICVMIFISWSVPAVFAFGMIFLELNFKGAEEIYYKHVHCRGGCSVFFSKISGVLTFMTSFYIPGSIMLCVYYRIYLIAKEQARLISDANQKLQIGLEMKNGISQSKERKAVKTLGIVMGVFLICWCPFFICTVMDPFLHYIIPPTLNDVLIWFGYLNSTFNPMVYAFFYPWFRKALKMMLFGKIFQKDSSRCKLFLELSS
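System: CHO-derived RD-HGA16 cells with stable Gα16 and human TAAR1. Times: 17-24 h plating, Fluo-8 75 min 37 °C, 30 min RT. Measured by: calcium-sensitive Fluo-8 signal, excitation 470-495, emission 515-575 nm. Read-out basis: % activation relative to PEA EC100 response. Control set: DMSO and PEA EC100. Repeats: no replicates (n 1).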
TAAR1 antag – human TAAR1 antagonists, primary screen, Fluo-8 calcium fluorescence, CHO RD-HGA16 cells | antagonist | inhibition, % at 3 µM | Trace amine-associated receptor 1 (Homo sapiens), Q96RJ0 | 1.5% of 360,000 active;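 active means inhibition above a per-plate cutoff, the mean inhibition of test compounds on that plate plus 3 SD, cut at about 49% in these data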;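 further: 0% = DMSO plus EC80 beta-PEA response and 100% = DMSO alone without agonist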
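Assay system: CHO-derived RD-HGA16 cells stably expressing human TAAR1 plus Gα16. Timing: 140 s kinetic read after compound, 140 s after agonist. Technique: kinetic Fluo-8 calcium fluorescence measurement. Measure: % inhibition of agonist calcium response.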
* = called active by the depositor; nt = no result given.

SMILES | HCV NS3 hel inh | core dimer inh | rCAG binder | TAAR1 agonist | TAAR1 antag
C/C=C/C=C\C(=O)Nc1cccc(C2=NOC3(C2)C[C@H](C(N)=O)N(C(=O)/C=C/C)C3)c1 (stereo partly drawn) | nt | 48* | 13 | 2 | -4
COC(=O)[C@]1(C)CN(C(=O)OC(C)(C)C)C2=C1C(=O)C[C@](C)(C(=O)OC(C)(C)C)C2 | nt | nt | -1 | nt | nt
COC(=O)c1c(-c2ccc(C)cc2)csc1NC(=O)Cc1ccc(OC)c(OC)c1 | -4 | nt | 9 | 4 | 55*
Cc1ccc(C(=O)C2CCN(CC(=O)NCc3cccs3)CC2)cc1 | nt | nt | 5 | nt | nt
CCc1noc(C)c1C(=O)OCC(=O)Nc1nc(-c2ccc(F)c(F)c2)cs1 | nt | nt | 6 | 13 | 69*
O=C(Nc1cccc(C(F)(F)F)c1)c1ccc2nc(-c3ccco3)c(-c3ccco3)nc2c1 | 23 | 74* | 15 | 0 | 4
C[C@H](O)[C@@H]1CN2CCc3ccc(-c4ccc5c(c4)OCO5)cc3[C@@H]2C[C@@H]1N(C)CC1CCCCC1 | nt | nt | 2 | nt | nt
COc1cccc(OC)c1C(=O)NC(=S)Nc1cc(-c2nc3ccccc3[nH]2)ccc1Cl | -16 | 25 | 24 | 11 | 50*
O=C1NC[C@H](CCCCN2C[C@H](Cc3ccc(O)cc3)N(CCc3ccc(O)cc3)C(=O)C2=O)N(Cc2ccccc2)C1=O | nt | nt | 6 | 43* | -13
Cc1ccc2cc(CN(Cc3ccc4c(c3)OCO4)Cc3nnnn3Cc3ccco3)c(=O)[nH]c2c1 | 14 | 14 | 6 | 7 | 47
O=C(COc1ccc(C(=O)c2ccc(F)cc2)cc1)Nc1cccc(S(=O)(=O)N2CCOCC2)c1 | nt | nt | 8 | 12 | 62*
Cc1ccc(NC(=O)c2ccc(CNS(=O)(=O)c3cccc(C(F)(F)F)c3)cc2)cc1 | 8 | 10 | -2 | 4 | -10
O=C(Nc1ccccc1)c1nc[nH]c1C(=O)NCCCNC(=O)c1[nH]cnc1C(=O)Nc1ccccc1 | nt | nt | 11 | 19 | 54*
O=C(NCCN1CCC(n2c(=O)[nH]c3ccccc32)CC1)c1cccc2c1-c1ccccc1C2=O | nt | nt | 4 | 10 | 59*
COc1cccc(/C=N/n2c(-c3ccco3)nc3ccccc3c2=O)c1 | 2 | 2 | -2 | 14 | 49*
C[N+](C)(CCOc1ccccc1)Cc1ccccc1 | nt | nt | 12 | 8 | -13
C=CCSC1=C(C#N)C(c2ccccc2Cl)C(C(=O)c2cccs2)C(O)(C(F)(F)F)N1 (stereo not drawn) | 8 | 6 | 7 | 7 | 56*
CCOC(=O)COc1ccccc1/C=N\NC(=O)c1cc2c(ccc3ccccc32)o1 | -20 | nt | 4 | 4 | 49*
CC(=O)NCCC(=O)Nc1ncc(S(=O)(=O)c2ccc([N+](=O)[O-])cc2)s1 | nt | 2 | 3 | 3 | -11
COC(=O)[C@]12C[C@H](CC(=O)NCCCCc3ccccc3)C(=O)N(CCC3=CCCCC3)C1=C[C@H](C(C)C)O[C@@H]2C1CC1 | nt | nt | 6 | nt | nt
Oc1ccc2sc(-c3ccccc3O)c(-c3ccc(OCCN4CCCCC4)cc3)c2c1 | nt | nt | 8 | 39* | 53*
CN(C)c1cccc(/C=C2\CC3(OC(=O)C4CCCC4)CCCN2C3)c1 (stereo not drawn) | nt | nt | 4 | nt | nt
O=C(CCc1ccccc1)N/N=C/c1cccc(O)c1 | 11 | -2 | 1 | -1 | 3
O=C(NCc1ccco1)C1CCCN(S(=O)(=O)c2ccccc2F)C1 (stereo not drawn) | nt | nt | 2 | nt | nt
O=C(CCN1C(=O)NC2(CCCC2)C1=O)Nc1ccc(Sc2ccc(Br)cc2)cc1 | nt | nt | 3 | 5 | 15
SMILES | HCV NS3 hel inh | core dimer inh | rCAG binder | TAAR1 agonist | TAAR1 antag
O=C(N=Nc1c(O)[nH]c2ccc([N+](=O)[O-])cc12)c1cc(-c2ccccc2Cl)nc2ccccc12 | -3 | 47* | 17 | 4 | -30
S=C(NCCc1ccccc1)N1CCN(C23CC4CC(CC(C4)C2)C3)CC1 | -6 | -1 | 6 | 37* | 15
COc1ccccc1CCNC(=O)C(=O)NCC1OCCN1S(=O)(=O)c1ccc(OC)c(OC)c1 (stereo not drawn) | -6 | -5 | 3 | 40* | -17
O=C(Nc1ccc(F)cc1)c1ccc(S(=O)(=O)N2CCCC2)cc1 | 2 | -8 | 2 | 2 | 10
Cc1nn(-c2ccccc2)c(C)c1NC(=O)COC(=O)c1cc(Br)ccc1O | nt | 1 | 0 | 18 | 61*
CCOC(=O)c1sc2nc(CSc3ccccc3)nc(N3CCCN(C)CC3)c2c1C | -37 | -3 | -6 | 38* | -13
Cc1[nH]nc(SCC(=O)NCCc2ccccc2)c1[N+](=O)[O-] | 6 | -1 | 4 | 39* | 75*
CC(=O)Nc1ccc(OC(=O)c2cc3cc(Br)ccc3oc2=O)cc1 | -16 | 13 | 1 | 1 | -13
O=C(Nc1cccc(-c2cnc3ccccc3n2)c1)c1ccncc1 | -8 | 1 | -4 | 12 | 28
COc1ccc(/C=N\NC(=O)c2ccc(F)cc2)cc1COc1cc(F)ccc1[N+](=O)[O-] | -11 | nt | 15 | 4 | 53*
Cc1ccc(SCC(=O)c2cc(C)c(O)c(C)c2)cc1 | -4 | -4 | -3 | 0 | 16
CCC(CC)c1nnc(NC(=O)Cc2ccccc2[N+](=O)[O-])s1 | 5 | 3 | 2 | 49* | -9
CCOC(=O)c1c(NC(=O)c2ccco2)sc2c1CCCCC2 | 0 | 3 | 2 | 3 | -21
O=C(CSc1nnc(-c2cccs2)o1)c1ccc2c(c1)OCO2 | nt | nt | 3 | nt | nt
N#CC1=C(N)NC(SCC(=O)c2ccc(Cl)cc2)=C(C#N)C12CCCC2 | 17 | 4 | 14 | 10 | 51*
CNC(=S)N/N=C/c1cc(Br)cc(Br)c1O | 17 | -20 | 10 | 4 | 11
Cc1ccccc1/C=N/Nc1ccnc2cc(Cl)ccc12 | 0 | 0 | 17 | 24 | 6
C(=N\Nc1nc2ccccc2s1)/c1cccs1 | -19 | -14 | 9 | 13 | -14
O=C1CCCN1CCCNc1nc(NCc2ccccc2)nc2ccsc12 | nt | nt | 1 | 129* | 105*
Cc1cc(N2C(=O)C(O)=C(C(=O)c3cc4ccccc4o3)C2c2ccc([N+](=O)[O-])cc2)no1 (stereo not drawn) | 24 | 16 | 46* | 0 | 4
CCC(=O)Nc1cccc(C2=NOC3(C2)C[C@@H](C(N)=O)N(C(=O)CC)C3)c1 (stereo partly drawn) | nt | -16 | 2 | 10 | 3
COc1cc(-c2cc(C(=O)Nc3cc(S(=O)(=O)N4CCOCC4)ccc3C)c3ccccc3n2)cc(OC)c1OC | nt | nt | 12 | 17 | 49*
CCCCNc1c(-c2ccc(SC(C)CC)c(OC)c2)nc2ccc(C)cn12 (stereo not drawn) | nt | -15 | -5 | 9 | 87*
COc1ccccc1-c1nc2c(c(SCC(=O)N3CCCCC3)n1)Cc1c(CO)cnc(C)c1O2 | 0 | 15 | 12 | 10 | 54*
C=CCC12C=C(OC)C(=O)C(C1=O)C(c1ccc(OC)cc1)C2C (stereo not drawn) | nt | nt | 2 | nt | nt
O=C(OCCCN1CCC2(CCC(c3ccccc3)CC2)C1=O)c1ccccc1 (stereo not drawn) | nt | nt | 3 | nt | nt
